Bioassay records from PubChem BioAssay.
Yeast life ext – yeast lifespan extension. S. cerevisiae growth with nicotinamide, OD615; deaD strain in restrictive glucose medium. inhibition of the nicotinamide effect, % at 10 µM. 130,000 tested, 0.68% active. AID 775;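 active = inhibition above a set limit, placed 3 SD over the median of all compounds, cut at about 26% in these data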;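 also: 0% = nicotinamide-treated wells and 100% = cells grown without nicotinamide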
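System: DeaD-strain S. cerevisiae / Buffer or medium: CSMM-D, restrictive glucose (dextrose) synthetic minimal medium / Probe or stimulus: nicotinamide, 1.5 mM, co-present with compound / Compound: one concentration, 10 µM, DMSO 0.25% / Incubation: 48 h compound exposure at 30 °C, humidified / Technique: optical density (absorbance) at 615 nm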
RAM network inh – inhibitors of the yeast RAM network. S. cerevisiae dse1pr::URA3 reporter, 5-FOA growth OD615, 2 d; analog-sensitive cbk1-as2 kinase mutant strain. inhibition, % at 50 µM. 190,000 tested, 1.8% active. AID 868;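 active = inhibition above a set limit, 3 SD over mean compound inhibition, cut at about 8.4% in these data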;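 also: 0% = DMSO-only wells with no growth and 100% = 10 µM 1-NA-PP1 full growth; inhibition rescues growth on 5-FOA so higher OD means more RAM inhibition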
Yeast growth inh – chemicals that inhibit yeast BB579 growth in restrictive medium (lifespan-shortening candidates); S. cerevisiae BB579 growth, OD615, 48 h; inhibition, % at 10 µM; 140,000 tested, 0.51% active;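 active = inhibition above a set limit, 3 SD over the mean compound inhibition, cut at about 44% in these data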
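Assay system – yeast BB579 (DeaD) · Dosing – single compound dose of 10 µM, 0.25% DMSO final · Detection – OD615 turbidity measurement · Buffer or medium – CSMM-D restrictive synthetic medium containing dextrose (glucose) · Benchmarks – positive control amphotericin B 10 µg/mL · Incubation – 48 h exposure, 30 °C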
RAM efflux-def – restores 5-FOA growth of efflux-deficient yeast. shares compounds with RAM network inh. S. cerevisiae efflux-deficient reporter strain, 5-FOA growth OD615, 2 days. max inhibition, %. 1,200 tested, under 10 active; call rule not given here;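 also: plate controls were vehicle for no effect and reference inhibitor for full effect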
* hit, by the source's call; . = not tested or not shown. Most compounds without a hit are left out; they make up all but 2.6% or so of the library.

SMILES	Yeast life ext	RAM network inh	Yeast growth inh	RAM efflux-def
Nc1ncnc(Sc2ccccc2)c1[N+](=O)[O-]	-8.4	72.5*	-26.0	3.8
CC(C)OCCCNC(=S)NNC(=O)c1ccc(Cl)c(Cl)c1	.	3.1	.	.
Cc1ccc(C(=O)C(OC(=O)COc2ccccc2C)c2ccccc2)cc1 (stereo not drawn)	-20.4	14.5*	-16.1	4.1
CCOC(=O)c1ccc(NC(=O)c2ccccc2C)cc1	-6.2	0.6	9.5	.
O=C(COc1ccccc1)OC(C(=O)c1ccccc1)c1ccccc1 (stereo not drawn)	-3.6	12.4*	-45.0	24.6
CC1=NN(C(C#N)c2c(C)nn(Cc3ccccc3)c2C)C(C)(C)C1 (stereo not drawn)	.	1.3	.	.
CCN(CC)S(=O)(=O)c1cccc(-c2nnc(SCCOc3ccc(Cl)cc3)o2)c1	2.5	15.9*	-24.6	3.1
CC1CCCN(C(=O)C(C)Sc2nc(-c3ccccc3)cc(C(F)(F)F)n2)C1 (stereo not drawn)	20.3	14.4*	-87.0	1.6
O=C(COC(=O)/C=C/c1ccc(Cl)cc1Cl)NCCC1=CCCCC1	-5.1	1.4	-12.1	.
CCCC(=O)Nc1ccc2c(c1)nc1n2CCN(C2CCCCC2)C1	.	0.4	.	.
O=C(COC(=O)c1ccc(O)cc1)Nc1ccccc1-c1ccccc1	1.5	1.8	-14.8	.
O=C(CN1C(=O)NC2(CCSC2)C1=O)NCc1ccccc1 (stereo not drawn)	.	2.5	.	.
O=S(=O)(Nc1nc2ccccc2nc1Nc1ccc2c(c1)OCCO2)c1cccs1	-6.8	11.5*	-69.0	1.2
CC(c1ccco1)N(C(=O)c1ccccc1NS(=O)(=O)c1ccc(Cl)cc1)c1ccccn1 (stereo not drawn)	21.9	1.1	-29.1	.
C=CCn1c(C)cc(C(=O)CSc2nnc(NCc3ccccc3)s2)c1C	-8.9	14.2*	64.0*	1.5
CCN(CC)S(=O)(=O)c1ccc(-c2nnc(SCc3nnc(-c4ccc(C)cc4)o3)o2)cc1	7.9	2.9	-68.6	.
CCN(CC)c1ccc(C=C2C(=O)OC3(CCCCC3)OC2=O)cc1	.	1.2	.	.
Cc1ccc(/C=C/c2ccc(=O)n(Cc3ccccc3Cl)n2)cc1	-8.0	13.0*	-29.1	2.6
CCOP(=O)(OCC)c1nc(-c2cccc3ccccc23)oc1NCc1ccccc1	-5.3	5.7	-27.4	.
O=C(/C=C/c1ccc(N2CCCCC2)c([N+](=O)[O-])c1)c1ccc(S(=O)(=O)N2CCCC2)cc1	3.5	11.9*	-43.8	5.8
CCOC(=O)c1sc(NC(=O)c2cccs2)cc1C	-20.1	5.2	-28.7	.
O=C(/C=C/c1ccc(OCCCF)cc1)NCc1ccc(Cl)cc1	-18.7	2.9	-29.3	.
COC(=O)c1c(NC(=O)c2ccccc2)sc(Cc2ccccc2)c1C	-6.1	12.0*	-36.7	5.9
O=C(Oc1ccc(Nc2ncnc3ccccc23)cc1)c1cccnc1	.	2.3	.	.
COc1cccc(/C=C(/C(=O)OCC(=O)NC2CCCC(C)C2C)c2ccccc2)c1 (stereo not drawn)	7.9	20.2*	-12.6	5.6
SMILES	Yeast life ext	RAM network inh	Yeast growth inh	RAM efflux-def
COc1ccc(OC)c(-c2csc(NC(=O)c3ccc4c(c3)OCO4)n2)c1	.	3.3	.	.
CCN(CC)S(=O)(=O)c1cccc(C(=O)c2c(C)cc3ccccn23)c1	11.6	14.5*	-52.5	1.7
COc1ccccc1CNC(=O)CSCc1cnn(-c2ccccc2)c1-n1cccc1	-1.7	6.1	-52.7	.
COc1c(Cl)cc(Cl)cc1/C=C/C(=O)c1ccc(NC(=O)c2cccs2)cc1	0.2	1.1	-11.9	.
C=CCN1C(=O)/C(=C/c2ccc(OC(C)=O)c(OCC)c2[N+](=O)[O-])SC1=S	.	11.6*	.	2.0
CN(C)C(=O)CSc1nc(SCC(=O)N(C)C)n(-c2ccccc2)n1	-19.9	0.3	-35.8	.
COc1cc(C(=O)NC(CCSC)C(=O)OCC(=O)C(C)(C)C)cc(OC)c1OC (stereo not drawn)	.	2.0	.	.
CCn1c(C)nc2cc(C(=O)NNC(=S)Nc3ccc(OC)cc3)ccc21	.	0.6	.	.
O=c1c2[nH]c3ccccc3c2ncn1Cc1ccncc1	-8.8	-0.3	-15.4	.
CCCCC(=O)Nc1cccc(NC(=S)NC(=O)COc2ccccc2Cl)c1	0.7	11.5*	-16.6	2.0
COc1ccc(NC(=O)Nc2ccon2)c(OC)c1	.	0.0	.	.
CCCCn1c(NS(=O)(=O)c2ccc(C)cc2)c(S(=O)(=O)c2ccccc2)c2nc3ccccc3nc21	7.2	12.1*	-16.9	12.4
O=C(NCCn1ccc2ccccc21)c1cccc([N+](=O)[O-])c1	.	0.8	.	.
O=C(CSc1nc(SCC(=O)NCc2ccccc2)n(-c2ccccc2)n1)NCc1ccccc1	-16.5	36.1*	-20.9	2.0
COC(=O)c1ccccc1Sc1c(/C=N/OC(=O)c2ccccc2)c(C(F)(F)F)nn1C	-6.2	2.7	-6.9	.
COCCCNc1nc(SCc2ccccc2)nc2sc3c(c12)CCC3	-18.5	15.8*	-31.9	5.5
CCCSc1ccc(-c2nn(-c3ccccc3)cc2/C=C(/C#N)C(=O)NCCCOC)cc1	5.0	16.1*	-15.4	1.7
Cc1ccc2nc(C(=O)O)c(C(=O)O)nc2c1	-11.9	-0.6	2.5	.
COc1ccccc1NC(=O)Cc1csc(N)n1	-10.1	1.6	-10.7	.
CCn1c(O)c(/C=C/C=C/C=Nc2ccccc2)sc1=S	.	2.4	.	.
COc1cc(OC)cc(C(=O)N[C@H](C(=O)OCC(=O)Nc2ccc(OC)c(OC)c2)C(C)C)c1	.	-0.6	.	.
CSCCC1NC(=O)N(C(C)C(=O)Nc2cc(Cl)cc(Cl)c2)C1=O (stereo not drawn)	.	6.1	.	.
O=C(Oc1ccccc1/C=C\C(=O)c1cc2ccccc2o1)c1ccccc1	0.1	8.2	-20.4	.
C=CCOC(=O)C1=C(C)NC(C)=C(C(=O)OCC=C)C1/C=C/c1ccccc1	5.9	15.1*	-40.2	5.5
CCC(CO)[n+]1c(C)cc(/C=C2\Sc3ccccc3N2Cc2ccccc2)cc1C (stereo not drawn)	0.2	1.6	-17.1	.
SMILES	Yeast life ext	RAM network inh	Yeast growth inh	RAM efflux-def
COCCCNC(=O)c1ccc(Cn2c(=O)c3ccccc3n(Cc3ccc(C)cc3)c2=O)cc1	-7.5	12.2*	-56.9	4.7
COc1ccc(S(=O)(=O)NCCSCc2cccc(C)c2)cc1Br	-1.8	12.4*	-32.3	1.4
Cc1cc2ncn(CC3CC3(Cl)Cl)c2cc1C (stereo not drawn)	.	-0.1	.	.
N#Cc1nc(COc2ccc(Cl)cc2Cl)oc1N1CCN(c2ccccc2)CC1	3.8	7.3	-42.9	.
CSCCC(NS(=O)(=O)c1ccc2ccccc2c1)C(=O)OCC(=O)c1ccc(C(C)C)cc1 (stereo not drawn)	5.6	15.4*	-15.5	3.9
Nc1ncnc(Sc2ccc(Cl)cc2)c1[N+](=O)[O-]	-3.1	2.7	-13.6	.
COCCCNC(=O)/C(C#N)=C/c1ccc(OCC(=O)O)c(OC)c1	0.6	0.9	-27.2	.
Cc1nc(NC(=O)/C=C/c2ccccc2)n[nH]1	10.8	1.6	-30.2	.
Cc1ccc(S(=O)(=O)c2nnn3c2nc(Nc2cccc(C)c2)c2ccccc23)cc1	1.6	5.1	-22.6	.
